Data published in ChEMBL document CHEMBL1129404, “6-phenyl-1,4-dihydropyridine derivatives as potent and selective A3 adenosine receptor antagonists” (J Med Chem, 1996).

biological target: T1, Adenosine receptor A1 (Rattus norvegicus) (UniProt P25099); experiment: Binding affinity for Adenosine A1 receptor in rat cerebral cortex membrane with [3H]-(R)-PIA.; assay type: cell membranes; settings: not given
T1 sequence (whole entry): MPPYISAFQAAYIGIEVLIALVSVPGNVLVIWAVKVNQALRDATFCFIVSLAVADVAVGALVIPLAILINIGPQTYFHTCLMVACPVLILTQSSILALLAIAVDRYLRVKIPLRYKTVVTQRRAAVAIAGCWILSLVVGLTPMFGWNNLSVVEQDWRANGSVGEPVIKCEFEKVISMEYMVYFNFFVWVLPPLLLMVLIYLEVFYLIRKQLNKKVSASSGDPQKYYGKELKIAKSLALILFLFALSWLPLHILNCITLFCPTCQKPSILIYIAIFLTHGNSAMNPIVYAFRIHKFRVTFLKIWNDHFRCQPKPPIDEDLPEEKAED
Summary of the method: (§1)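 Rat cerebral cortex membranes prepared with adenosine deaminase (3 units/mL), preincubated 30 min at 30 °C, with deaminase also present during incubation with [3H]-(R)-PIA. Competitor used at five or more concentrations spanning 3 orders of magnitude.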

Inhibition (at concentration M) [%] | SMILES
24 | CCOC(=O)C1=C(c2ccccc2)N=C(C)/C(=C(/O)OCc2ccccc2)C1C#Cc1ccccc1 (stereo not given)
35 | CCO/C(O)=C1\C(C)=NC(c2ccccc2)=C(C(=O)OCc2ccccc2)C1/C=C/c1ccccc1 (stereo not given)

biological target: T1, Adenosine receptor A1 (Rattus norvegicus); experiment: Binding affinity for Adenosine A1 receptor in rat cerebral cortex membrane with [3H](R)-PIA.; assay type: cell membranes; settings: concentration not given here; summary of the method: as §1

inhibition [%] | SMILES
33 | CCO/C(O)=C1\C(C)=NC(c2ccccc2)=C(C(=O)OCc2ccccc2)C1/C=C/c1ccc([N+](=O)[O-])cc1 (stereo not given)
< 10 | CCOC(=O)C1=C(c2ccccc2)N=C(C)/C(=C(/O)OCc2ccccc2)C1/C=C/c1ccc([N+](=O)[O-])cc1 (stereo not given)

biological target: Adenosine receptor A2a (Rattus norvegicus) (UniProt P30543); experiment: Binding affinity for Adenosine A2A receptor in rat striatal membrane with [3H]-CGS- 21680; assay type: cell membranes; design: concentration or dose not given beside the values; settings: Striatum
Sequence (P30543 whole entry): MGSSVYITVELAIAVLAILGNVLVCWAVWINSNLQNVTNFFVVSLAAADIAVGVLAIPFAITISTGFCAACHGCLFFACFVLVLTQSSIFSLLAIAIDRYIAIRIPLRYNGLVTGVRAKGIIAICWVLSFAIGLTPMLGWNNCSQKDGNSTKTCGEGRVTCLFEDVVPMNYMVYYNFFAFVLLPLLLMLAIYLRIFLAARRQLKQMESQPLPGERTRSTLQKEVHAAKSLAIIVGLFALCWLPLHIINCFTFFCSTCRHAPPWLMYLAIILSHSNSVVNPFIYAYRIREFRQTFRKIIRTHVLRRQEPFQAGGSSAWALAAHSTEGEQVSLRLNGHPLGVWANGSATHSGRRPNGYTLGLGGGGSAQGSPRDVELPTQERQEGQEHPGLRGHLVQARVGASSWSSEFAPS

SMILES | Inhibition (at concentration M) [%]
CCOC(=O)C1=C(c2ccccc2)N=C(C)/C(=C(/O)OCc2ccccc2)C1C#Cc1ccccc1 (stereo not given) | < 10
CCOC(=O)C1=C(c2ccccc2)N=C(C)/C(=C(/O)OCC)C1C=C(c1ccccc1)c1ccccc1 (stereo not given) | 12
CCO/C(O)=C1\C(C)=NC(c2ccccc2)=C(C(=O)OCc2ccccc2)C1C#Cc1ccccc1 (stereo not given) | < 10
CCOC(=O)C1=C(c2ccccc2)N=C(C)/C(=C(/O)OCC)C1C#Cc1ccccc1 (stereo not given) | 26

Results, then the compound that gave them:

Inhibition (at concentration M) [%] | SMILES
15 | CCO/C(O)=C1\C(C)=NC(c2ccccc2)=C(C(=O)OCc2ccccc2)C1/C=C/c1ccccc1 (stereo not given)
37 | CCOC(=O)C1=C(c2ccc(C)cc2)N=C(C)/C(=C(/O)OCC)C1/C=C/c1ccccc1 (stereo not given)

system: not listed separately; experiment: Relative binding affinities for rat adenosine A1 and human adenosine A3 receptors; Selectivity ratio; settings: not given
Summary of the method: (§2)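 Ratio of Ki values: rat A1 ([3H]-(R)-PIA, rat cortical membranes) over human A3 ([125I]AB-MECA, HEK-293 membranes), each Ki derived by Cheng-Prusoff from competition curves.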

Ratio | SMILES
24 | CCOC(=O)C1=C(C)NC(C)=C(C(=O)OC)C1/C=C/c1ccccc1 (stereo not given)
4.2 | CCOC(=O)c1c(C)nc(-c2ccccc2)c(C(=O)OCc2ccccc2)c1C#Cc1ccccc1

system: not listed separately; experiment: Relative affinities for rat adenosine A1 and human adenosine A3 receptors; settings: not given; summary of the method: as §2

Selectivity ratio | SMILES
1.7 | CCOC(=O)c1c(C)nc(-c2ccccc2)c(C(=O)OCC)c1C

biological target: Adenosine receptor A2a (Rattus norvegicus, UniProt P30543); experiment: Displacement of [3H]-CGS- 21680 from Adenosine A2A receptor of rat striatal membrane; settings: not given
Sequence (P30543 whole entry): as above

SMILES | Ki [µM]
CCOC(=O)C1=C(c2ccccc2)N=C(C)/C(=C(/O)OCC)C1CC (stereo not given) | 14.5
CCO/C(O)=C1\C(C)=NC(C)=C(C(=O)OC)C1CC (stereo not given) | 7.89

Next, values leading:

Ki [µM] | SMILES
3.15 | CCO/C(O)=C1\C(C)=NC(c2ccccc2)=C(C(=O)OCc2ccccc2)C1C (stereo not given)
2.4 | CCOC(=O)c1c(C)nc(-c2ccccc2)c(C(=O)OCC)c1/C=C/c1ccccc1
9.23 | CCOC(=O)C1=C(C)N=C(C)/C(=C(/O)OCC)C1/C=C/c1ccccc1 (stereo not given)

biological target: Adenosine receptor A2a (Rattus norvegicus) (UniProt P30543); experiment: Inhibition of [3H]-CGS- 21680 binding to Adenosine A2A receptor of rat striatal membrane; design: concentration or dose not given beside the values; settings: concentration not given here

SMILES | inhibition [%]
CCOC(=O)C1=C(c2ccccc2)N=C(C)/C(=C(/O)OCC)C1/C=C/c1ccccc1OC (stereo not given) | 17
CCOC(=O)C1=C(c2ccc(OC)cc2)N=C(C)/C(=C(/O)OCC)C1/C=C/c1ccccc1 (stereo not given) | < 10
CCOC(=O)C1=C(c2ccccc2)N=C(C)/C(=C(/O)OCC)C1/C=C/c1ccc([N+](=O)[O-])cc1 (stereo not given) | 33
CCOC(=O)c1c(C)nc(-c2ccccc2)c(C(=O)OCc2ccccc2)c1C#Cc1ccccc1 | 43

Second part, the compound after the results:

inhibition [%] | SMILES
< 10 | CCOC(=O)C1=C(c2ccccc2)N=C(C)/C(=C(/O)OCC)C1/C=C/c1ccccc1[N+](=O)[O-] (stereo not given)
12 | CCOC(=O)C1=C(c2ccc(Cl)cc2)N=C(C)/C(=C(/O)OCC)C1/C=C/c1ccccc1 (stereo not given)
< 10 | CCO/C(O)=C1\C(C)=NC(c2ccccc2)=C(C(=O)OCc2ccccc2)C1/C=C/c1ccc([N+](=O)[O-])cc1 (stereo not given)
< 10 | CCOC(=O)C1=C(c2ccccc2)N=C(C)/C(=C(/O)OCc2ccccc2)C1/C=C/c1ccc([N+](=O)[O-])cc1 (stereo not given)
< 10 | CCOC(=O)C1=C(c2ccsc2)N=C(C)/C(=C(/O)OCC)C1/C=C/c1ccccc1 (stereo not given)
35 | CCOC(=O)C1=C(c2ccoc2)N=C(C)/C(=C(/O)OCC)C1/C=C/c1ccccc1 (stereo not given)
14 | CCOC(=O)C1=C(C)NC(C)=C(C(=O)OCc2ccccc2)C1/C=C/c1ccccc1 (stereo not given)

biological target: T1, Adenosine receptor A1 (Rattus norvegicus); experiment: Binding affinity for Adenosine A1 receptor of rat cerebral cortex membrane with [3H](R)-PIA.; assay type: tissue-based; settings: not given; summary of the method: as §1

Inhibition (at concentration M) [%] | SMILES
< 10 | CCOC(=O)C1=C(c2ccccc2)N=C(C)/C(=C(/O)OCc2ccccc2)C1/C=C/c1ccccc1 (stereo not given)
